ILS and Weight loss data for 2 molecules are collected here from ChEMBL document CHEMBL1124443, “2'-Fluorinated isonucleosides. 1. Synthesis and biological activity of some methyl 2'-deoxy-2'-fluoro-2'-pyrimidinyl-D-arabinopyranosides” (J Med Chem, 1989).

In data set [1] the test system is Mus musculus. Kind of data set: Percent increase in life span of leukemic mice administered, with compound at 50 mg/kgx5, intraperitoneally. In kind it is functional. Particulars: ip, route intraperitoneal. An outline of the steps: (§1)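 Female DBA/2 mice (19–20 g) received 10^6 L1210 cells ip on day 0. Drug was given ip once daily for 5 consecutive days starting day 1. Survival was monitored daily. % ILS was derived from mean survival versus untreated mice.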

For data set [2], the system named is Mus musculus. The data set is described as follows: Percent increase in life span of leukemic mice administered, with compound at 100 mg/kgx5, intraperitoneally. The conditions noted are these: ip, route intraperitoneal. In kind it is functional. An outline of the steps: as §1
Data set [3] is filed under the species Mus musculus. The data set is described as follows: Weight loss in mice treated with compound at 200 mkdx5. The class given is functional. Put shortly: (§2)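 Female DBA/2 mice (19–20 g) bearing ip L1210 leukemia (10^6 cells, day 0) were dosed ip daily for 5 consecutive days starting on day 1. Mice were weighed daily, and weight loss was recorded as body weight in g.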

The species named for data set [4] is Mus musculus. Kind of data set: Weight loss in mice treated with compound at 50 mkdx5. The class given is functional. An outline of the steps:
as §2

The species entered for data set [5] is Mus musculus. The data set is described as follows: Weight loss in mice treated with compound at 100 mkdx5. In kind it is functional. An outline of the steps:
as §2

Data set [6] can be described thus: Therapeutic effect of compound (25 mkdx3) on mice with L1210/5-FU leukemia; No effect. Particulars: mouse.
Data set [7] deals with Mus musculus. Kind of data set: Percent increase in life span of leukemic mice administered, with compound at 5 mkdx3, on days 1,3,6. In kind it is functional. Put shortly: (§3)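 L1210 cells (10^6) were implanted ip on day 0 in female DBA/2 mice. Dosing was 5 or 25 mg/kg/day on days 1, 3 and 6 (3 doses). Daily survival monitoring; % increase in life span versus untreated controls.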

Data set [8] deals with Mus musculus. The data set is described as follows: Percent increase in life span of leukemic mice administered, with compound at 25 mkdx3, on days 1,3,6. The class given is functional. Put shortly: as §3

For orientation: ILS means how much longer treated animals lived than controls.

On to `Nc1ccn([C@@H]2O[C@H](CO)[C@@H](O)[C@@H]2O)c(=O)n1` [CYTARABINE], for which the ILS at 50 mg/kg in the data set with Mus musculus [1] was determined as 104%. Also, the increase in life span (ILS) at 100 mg/kg in the data set with Mus musculus [2] is 126%.

In the case of `O=c1[nH]cc(F)c(=O)[nH]1` [FLUOROURACIL], the Weight loss in the data set listed under Mus musculus [3], in the data set listed under Mus musculus [4] and in the data set filed under Mus musculus [5] was 14 g in each case. Further, the values for the ILS entry (in data set [6]; with Mus musculus [7]; in the data set with Mus musculus [8]) were “No effect”, 41% and 88%, respectively.
